From ChEMBL document CHEMBL1914334, “Discovery and characterization of potent and selective 4-oxo-4-(5-(5-phenyl-1,2,4-oxadiazol-3-yl)indolin-1-yl)butanoic acids as S1P₁ agonists” (Bioorg Med Chem Lett, 2011)
Calls of active or inactive are those of the source. The calls are words filed in the database; no cut-off is given here.

Molecular target: T1, Sphingosine 1-phosphate receptor 1 (Homo sapiens, UniProt P21453)
Test: Agonist activity at human S1P1 receptor
Type: functional
Conditions: not given
Outline: (§1)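 Human S1P₁ cAMP HTRF read-out; each EC₅₀ is the mean of three or more replicates.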

T1 sequence (P21453 whole entry): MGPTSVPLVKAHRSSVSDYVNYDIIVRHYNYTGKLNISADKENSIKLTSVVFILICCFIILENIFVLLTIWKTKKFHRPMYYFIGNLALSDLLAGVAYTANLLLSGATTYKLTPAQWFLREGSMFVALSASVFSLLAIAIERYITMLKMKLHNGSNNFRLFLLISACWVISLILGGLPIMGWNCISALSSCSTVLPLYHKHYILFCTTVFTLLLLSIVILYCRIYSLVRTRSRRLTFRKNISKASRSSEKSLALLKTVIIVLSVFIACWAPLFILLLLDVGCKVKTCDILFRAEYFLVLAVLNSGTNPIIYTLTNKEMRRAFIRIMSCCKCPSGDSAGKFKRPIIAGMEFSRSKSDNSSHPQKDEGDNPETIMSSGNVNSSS

Q: For `C=CCN(c1ccccc1)S(=O)(=O)c1cc(Cl)cc(Cl)c1`, which EC50 is on record?
A: 6.7 nM

Q: Which EC50 does the source give for `CCN(c1ccc2[nH]ncc2c1)S(=O)(=O)c1cc(C(F)(F)F)cc(C(F)(F)F)c1` here?
A: 372 nM

Q: With `FC(F)(F)c1cc(-c2nc(-c3ccc4[nH]ncc4c3)no2)cc(C(F)(F)F)c1` as the compound, how does the EC50 read?
A: 9.4 nM

Molecular target: T1, Sphingosine 1-phosphate receptor 1
Test: Agonist activity at human S1P1 receptor expressed in HEK293 cells assessed as inhibition of forskolin-stimulated cAMP production after 1 hr by HTRF assay
Type: functional, cell-based
Conditions: not given
Outline: as §1

Q: With `O=C(O)CCCn1ncc2c1CCN(c1noc(-c3cc(C(F)(F)F)cc(C(F)(F)F)c3)n1)C2` as the compound, how does the EC50 read?
A: 369 nM

Q: With `FC(F)(F)c1cc(-c2nc(-c3ccc4c(c3)CCN4)no2)cc(C(F)(F)F)c1` as the compound, how does the EC50 read?
A: 37 nM

Q: With `O=C(O)CCc1nc2cc(-c3noc(-c4cc(C(F)(F)F)cc(C(F)(F)F)c4)n3)ccc2[nH]1` as the compound, how does the EC50 read?
A: 1.2 nM

Q: Which EC50 does the source give for `FC(F)(F)c1cc(-c2nc(N3CCc4[nH]ncc4C3)no2)cc(C(F)(F)F)c1` here?
A: 24 nM

Q: Which EC50 does the source give for `CC(C)Oc1ccc(-c2nc(-c3ccc4c(c3)CCN4C(=O)CCC(=O)O)no2)cc1Br` here?
A: 4 nM

Q: For `CCc1ccc(-c2nc(-c3ccc4c(c3)CCN4C(=O)CCC(=O)O)no2)cc1S(C)(=O)=O`, which EC50 is on record?
A: 38 nM

Q: For `O=C(O)CCn1ncc2cc(-c3noc(-c4cc(C(F)(F)F)cc(C(F)(F)F)c4)n3)ccc21`, which EC50 is on record?
A: 9.8 nM

Q: For `O=C(O)COc1ccc2c(c1)CCN(c1noc(-c3cc(C(F)(F)F)cc(C(F)(F)F)c3)n1)C2`, which EC50 is on record?
A: 54 nM

Q: For `COc1ccc(-c2nc(-c3ccc4c(c3)CCN4C(=O)CCC(=O)O)no2)cc1Cl`, which EC50 is on record?
A: 11 nM

Q: Which EC50 does the source give for `COc1ccc(-c2nc(-c3ccc4c(c3)CCN4C(=O)CCC(=O)O)no2)cc1C(F)(F)F` here?
A: 11 nM

Q: Which EC50 does the source give for `FC(F)(F)c1cc(-c2nc(-c3ccc4[nH]ccc4c3)no2)cc(C(F)(F)F)c1` here?
A: 75 nM

Q: Which EC50 does the source give for `COc1ccc(-c2nc(-c3ccc4c(c3)CCN4C(=O)CCC(=O)O)no2)cc1C` here?
A: 18 nM

Q: For `O=C(O)CCC(=O)N1CCc2cc(-c3noc(-c4ccc(OC(F)(F)F)cc4)n3)ccc21`, which EC50 is on record?
A: 68 nM

Q: For `O=C(O)CCC(=O)N1CCc2cc(-c3noc(-c4ccc(C5CCCC5)c(Cl)c4)n3)ccc21`, which EC50 is on record?
A: 0.82 nM

Q: Which EC50 does the source give for `N[C@@H](CC(=O)N1CCc2cc(-c3noc(-c4cc(C(F)(F)F)cc(C(F)(F)F)c4)n3)ccc21)C(=O)O` here?
A: 1.63 nM

Q: Which EC50 does the source give for `COc1ccc(-c2nc(-c3ccc4c(c3)CCN4C(=O)CCC(=O)O)no2)cc1OC(F)(F)F` here?
A: 1 nM

Q: Which EC50 does the source give for `FC(F)(F)c1cc(-c2nc(N3CCc4[nH]cnc4C3)no2)cc(C(F)(F)F)c1` here?
A: 406 nM

Q: For `CC(C)Oc1ccc(-c2nc(-c3ccc4c(c3)CCN4C(=O)CCC(=O)O)no2)cc1C#N`, which EC50 is on record?
A: 1.1 nM

Q: For `COc1ccc2c(c1)CCN(c1noc(-c3cc(C(F)(F)F)cc(C(F)(F)F)c3)n1)C2`, which EC50 is on record?
A: 1 nM

Q: With `COc1cc(C#N)cc(-c2nc(-c3ccc4c(c3)CCN4C(=O)CCC(=O)O)no2)c1` as the compound, how does the EC50 read?
A: 10.3 nM

Q: For `COC(=O)CCCCn1cc2cc(-c3noc(-c4cc(C(F)(F)F)cc(C(F)(F)F)c4)n3)ccc2n1`, which EC50 is on record?
A: 297 nM

Q: For `CCc1ccc(-c2nc(-c3ccc4c(c3)CCN4C(=O)CCC(=O)O)no2)cc1C(F)(F)F`, which EC50 is on record?
A: 2.7 nM

Q: For `O=C(O)CCC(=O)n1ccc2cc(-c3noc(-c4cc(C(F)(F)F)cc(C(F)(F)F)c4)n3)ccc21`, which EC50 is on record?
A: 41 nM

Q: For `O=C(O)CCCCn1cc2cc(-c3noc(-c4cc(C(F)(F)F)cc(C(F)(F)F)c4)n3)ccc2n1`, which EC50 is on record?
A: 4.2 nM

Q: For `N#Cc1cc(-c2nc(-c3ccc4c(c3)CCN4C(=O)CCC(=O)O)no2)ccc1OC1CCCC1`, which EC50 is on record?
A: 18 nM

Q: For `O=C(O)CCN1CCc2cc(-c3noc(-c4cc(C(F)(F)F)cc(C(F)(F)F)c4)n3)ccc21`, which EC50 is on record?
A: 6.1 nM

Q: Which EC50 does the source give for `O=C(O)CCC(=O)N1CCc2cc(-c3noc(-c4ccc(Cl)c(OC(F)(F)F)c4)n3)ccc21` here?
A: 5.3 nM

Q: With `CC[C@H](C)Oc1ccc(-c2nc(-c3ccc4c(c3)CCN4C(=O)CCC(=O)O)no2)cc1Cl` as the compound, how does the EC50 read?
A: 45 nM

Q: For `CCOC(=O)CCn1ncc2cc(-c3noc(-c4cc(C(F)(F)F)cc(C(F)(F)F)c4)n3)ccc21`, which EC50 is on record?
A: > 100 nM

Q: Which EC50 does the source give for `O=C(O)CC(=O)N1CCc2cc(-c3noc(-c4cc(C(F)(F)F)cc(C(F)(F)F)c4)n3)ccc21` here?
A: 102 nM

Q: With `FC(F)(F)c1cc(-c2nc(-c3ccc4[nH]cnc4c3)no2)cc(C(F)(F)F)c1` as the compound, how does the EC50 read?
A: 4.3 nM

Q: For `COc1ccc(-c2nc(-c3ccc4c(c3)CCN4C(=O)CCC(=O)O)no2)cc1C#N`, which EC50 is on record?
A: 6.3 nM

Q: Which EC50 does the source give for `O=C(O)CCC(=O)N1CCc2cc(-c3noc(-c4ccc(-c5cccs5)c(C(F)(F)F)c4)n3)ccc21` here?
A: 1.3 nM

Q: With `O=C(O)CCCn1ncc2cc(-c3noc(-c4cc(C(F)(F)F)cc(C(F)(F)F)c4)n3)ccc21` as the compound, how does the EC50 read?
A: 4.9 nM

Q: For `COc1cc(-c2nc(-c3ccc4c(c3)CCN4C(=O)CCC(=O)O)no2)ccc1OC(F)F`, which EC50 is on record?
A: 1.5 nM

Q: With `O=C(O)CCCC(=O)N1CCc2cc(-c3noc(-c4cc(C(F)(F)F)cc(C(F)(F)F)c4)n3)ccc21` as the compound, how does the EC50 read?
A: 6.6 nM

Q: For `FC(F)(F)c1cc(-c2nc(-c3ccc4[nH]ncc4c3)no2)cc(C(F)(F)F)c1`, which EC50 is on record?
A: 7.2 nM

Molecular target: T1, Sphingosine 1-phosphate receptor 1
Test: Agonist activity at recombinant human S1P1 receptor expressed in HEK293 cells after 2 hrs by beta-arrestin assay
Type: functional, cell-based
Conditions: not given

Q: With `CC(C)Oc1ccc(-c2nc(-c3ccc4c(c3)CCN4C(=O)CCC(=O)O)no2)cc1C#N` as the compound, how does the EC50 read?
A: 6.8 nM

Tested on: Mus musculus
Test: Immunomodulatory activity BALB/C mouse assessed as induction of lymphopenia at 1 mg/kg, po after 5 hrs
Type: functional, organism-based
Parameters: dose 1 mg/kg
Conditions: not given
Outline: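 Male BALB/c mice were given a single oral dose of 1.0 mg/kg or vehicle (0.5% methylcellulose). Blood lymphocytes were counted at one time point, 5 h post-dose, with n = 6 per dose group (mean ± SD). Lowering was judged relative to the vehicle group.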

Q: For `O=C(O)CCc1nc2cc(-c3noc(-c4cc(C(F)(F)F)cc(C(F)(F)F)c4)n3)ccc2[nH]1`, which Activity is on record?
A: inactive

Tested on: Mus musculus
Test: Immunomodulatory activity BALB/C mouse assessed as induction of lymphopenia at 0.3 to 3 mg/kg, po after 8 hrs
Type: functional, organism-based
Conditions: not given
Outline: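 Male BALB/c mice were dosed orally at 0.3, 1.0 or 3.0 mg/kg, or with vehicle (0.5% methylcellulose in water). Blood lymphocytes were followed over time post-dose (mean ± SD). Observed values were fitted with an indirect PK/PD model.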

Q: With `CC(C)Oc1ccc(-c2nc(-c3ccc4c(c3)CCN4C(=O)CCC(=O)O)no2)cc1C#N` as the compound, how does the Activity read?
A: Active

Tested on: not listed separately
Test: Aqueous solubility of the compound
Type: physicochemical
Conditions: buffer

Q: For `N[C@@H](CC(=O)N1CCc2cc(-c3noc(-c4cc(C(F)(F)F)cc(C(F)(F)F)c4)n3)ccc21)C(=O)O`, which solubility is on record?
A: < 10 µg/mL

Tested on: not listed separately
Test: Half life in human
Type: ADME, organism-based
Conditions: in vivo

Q: For `CCCCCCCCc1ccc(CCC(N)(CO)CO)cc1.Cl` [FINGOLIMOD HYDROCHLORIDE], which half-life is on record?
A: 144 h
